EPA's CvTdb concentration-time database

Columns and labels:
Rat [1] = test: concentration in plasma after dosing; details: dosed: Fluorotelomer alcohol 8+2, 40 mg/kg, iv, Male, F344
Rat [2] = test: concentration in plasma after dosing; details: dosed: Fluorotelomer alcohol 8+2, 40 mg/kg, iv, Male, F344; remark: listed apart in the source
Rat [3] = test: concentration in kidney after dosing; details: 12 h; dosed: Fluorotelomer alcohol 8+2; 24 mg/kg; oral; Male; Harlan Sprague Dawley
Rat [4] = test: concentration in plasma after dosing; details: 5 min; dosed: Fluorotelomer alcohol 8+2; 12 mg/kg; iv; Male; F344
Rat [5] = test: concentration in plasma after dosing; details: dosed: Fluorotelomer alcohol 8+2, 24 mg/kg, oral, Male, Harlan Sprague Dawley
Rat [6] = test: concentration in plasma after dosing; details: 6 h; dosed: Primidone; 80 mg/kg; oral; Female; F344
Rat [7] = test: concentration in plasma after dosing; details: 0.25 h; dosed: Primidone; 30 mg/kg; oral; Male; F344
Rat [8] = test: concentration in liver after dosing; details: 864 h; dosed: Perfluorodecanoic acid; 10 mg/kg; oral; Female; Harlan Sprague Dawley
Rat [9] = test: concentration in plasma after dosing; details: dosed: Perfluorodecanoic acid, 2 mg/kg, iv, Male, F344
Rat [10] = test: concentration in brain after dosing; details: 864 h; dosed: Perfluorodecanoic acid; 10 mg/kg; oral; Female; Harlan Sprague Dawley
Rat [11] = test: concentration in liver after dosing; details: 864 h; dosed: Perfluorodecanoic acid; 10 mg/kg; oral; Male; Harlan Sprague Dawley
Rat [12] = test: concentration in plasma after dosing; details: dosed: Perfluorodecanoic acid, 2 mg/kg, iv, Male, F344; remark: listed apart in the source
Rat [13] = test: concentration in plasma after dosing; details: dosed: Perfluorodecanoic acid, 2 mg/kg, oral, Male, Harlan Sprague Dawley
Rat [14] = test: concentration in heart after dosing; details: 4 h; dosed: Bis 2-Chloroethoxy Methane; 20 mg/kg; iv; Male; F344
Rat [15] = test: concentration in heart after dosing; details: 20 min; dosed: Bis 2-Chloroethoxy Methane; 20 mg/kg; iv; Male; F344
Rat [16] = test: concentration in plasma after dosing; details: dosed: dichloroacetic acid, 40 mg/kg, oral, Female, Harlan Sprague Dawley
Rat [17] = test: concentration in plasma after dosing; details: dosed: dichloroacetic acid, 40 mg/kg, oral, Female, Harlan Sprague Dawley; remark: listed apart in the source
Rat [18] = test: concentration in plasma after dosing; details: 40 min; dosed: dichloroacetic acid; 40 mg/kg; oral; Female; Harlan Sprague Dawley
Rat [19] = test: concentration in plasma after dosing; details: dosed: Wyeth-14643, 2.0 mg/kg, oral, Male, Sprague-Dawley
Rat [20] = test: concentration in plasma after dosing; details: dosed: Wyeth-14643, 5.0 mg/kg, oral, Male, Sprague-Dawley
Rat [21] = test: concentration in plasma after dosing; details: 3 h; dosed: Wyeth-14643; 2.0 mg/kg; oral; Male; Sprague-Dawley
Rat [22] = test: concentration in heart after dosing; details: 3 h; dosed: Thiodiglycolic Acid; 20 mg/kg; iv; Female; Harlan Sprague Dawley
Rat [23] = test: concentration in liver after dosing; details: 4 h; dosed: Thiodiglycolic Acid; 20 mg/kg; iv; Male; Harlan Sprague Dawley
Rat [24] = test: concentration in liver after dosing; details: 20 min; dosed: Thiodiglycolic Acid; 20 mg/kg; iv; Female; Harlan Sprague Dawley
Rat [25] = test: concentration in plasma after dosing; details: 10 h; dosed: Thiodiglycolic Acid; 20 mg/kg; iv; Male; F344
Rat [26] = test: concentration in thymus after dosing; details: 40 min; dosed: Thiodiglycolic Acid; 20 mg/kg; iv; Female; Harlan Sprague Dawley
Rat [27] = test: concentration in liver after dosing; details: 5.333 h; dosed: Thiodiglycolic Acid; 20 mg/kg; iv; Male; Harlan Sprague Dawley
Rat [28] = test: concentration in heart after dosing; details: 1 h; dosed: Thiodiglycolic Acid; 20 mg/kg; iv; Male; Harlan Sprague Dawley
Rat [29] = test: concentration in plasma after dosing; details: 10 min; dosed: Di-n-butyl phthalate; 20 mg/kg; iv; Male; Sprague-Dawley
Rat [30] = test: concentration in plasma after dosing; details: 4 h; dosed: Di-n-butyl phthalate; 20 mg/kg; iv; Male; Sprague-Dawley
dog = test: concentration in urine after dosing; details: dosed: trichloroethylene, 100 ppm, inhalation, duration: 6 hr, male, beagle
Summary of the method: (§1)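 Points were largely digitised from plot screenshots with WebPlotDigitizer or otherwise copied from tables, and they remain in the units each source reported. They come from published in vivo toxicokinetic studies and two structured collections. Sampling and analytical methods follow each source and were often not reported.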

human = test: concentration in urine after dosing; details: dosed: trichloroethylene, inhalation, duration: 2 hr - 20 min
Summary of the method: as §1

OCCC(F)(F)C(F)(F)C(F)(F)C(F)(F)C(F)(F)C(F)(F)C(F)(F)C(F)(F)F [Fluorotelomer alcohol 8+2]
Details	concentration in plasma [ng/mL]
Rat [1], 3 h	505
Rat [1], 5 min	23200
Rat [2], 0.5 h	5950
Rat [2], 9 h	68
Rat [5], 0.25 h	176
Rat [5], 24 h	3.78

Details	concentration in kidney [ng/g]	concentration in plasma [ng/mL]
Rat [3]	187	–
Rat [4]	–	3800

CCC1(c2ccccc2)C(=O)NC(=O)NC1=O [Phenobarbital]
Details	concentration in plasma [ng/mL]
Rat [6]	1820
Rat [7]	340

O=C(O)C(F)(F)C(F)(F)C(F)(F)C(F)(F)C(F)(F)C(F)(F)C(F)(F)C(F)(F)C(F)(F)F [Perfluorodecanoic acid]
Details	concentration in brain [ng/g]	concentration in liver [ng/g]
Rat [8]	–	59300
Rat [10]	1220	–
Rat [11]	–	47900

concentration in plasma [ng/mL]
Details	5 min	12 h	192 h	1200 h
Rat [9]	–	5770	–	860
Rat [12]	8200	–	3280	–
Rat [13]	–	7480	–	1470

ClCCOCOCCCl [Bis 2-Chloroethoxy Methane]
Details	concentration in heart [ng/g]
Rat [14]	83.9
Rat [15]	6660

O=C(O)C(Cl)Cl [dichloroacetic acid]
concentration in plasma [ng/mL]
Details	1.5 h	2 h	10 min	20 min
Rat [16]	–	1060	–	7440
Rat [17]	3320	–	3380	–

Details	concentration in plasma [ng/mL]
Rat [18]	10700

Cc1cccc(Nc2cc(Cl)nc(SCC(=O)O)n2)c1C
concentration in plasma [ng/mL]
Details	0.25 h	4 h	5 min	8 h
Rat [19]	889	160	–	–
Rat [20]	–	–	572	255

Details	concentration in plasma [ng/mL]
Rat [21]	426

O=C(O)CSCC(=O)O [Thiodiglycolic Acid]
Details	concentration in heart [ng/g]	concentration in liver [ng/g]	concentration in plasma [ng/mL]	concentration in thymus [ng/g]
Rat [22]	1150	–	–	–
Rat [23]	–	70900	–	–
Rat [24]	–	47100	–	–
Rat [25]	–	–	304	–
Rat [26]	–	–	–	3420
Rat [27]	–	22900	–	–
Rat [28]	1930	–	–	–

CCCCOC(=O)c1ccccc1C(=O)O [Mono-n-butyl phthalate]
Details	concentration in plasma [ng/mL]
Rat [29]	28800
Rat [30]	726

O=C(O)C(Cl)(Cl)Cl [trichloroacetic acid]
dog
Details	concentration in urine [ng/mL]
24 h	32600
48 h	92800
72 h	204000
96 h	386000
120 h	228000

concentration in urine [mg/kg], human
Details	2.667 h	6.667 h	10.67 h	19.67 h
1348 mg	6.6	14.2	15.6	21.1
1681 mg	4.3	10.6	22.2	24.9
3907 mg	3	14.2	22.9	26.7
